The text below walks through data of ChEMBL document CHEMBL4052814, “GNE-781, A Highly Advanced Potent and Selective Bromodomain Inhibitor of Cyclic Adenosine Monophosphate Response Element Binding Protein, Binding Protein (CBP)” (J Med Chem, 2017).

Activity calls are given as the source filed them. The rule behind the calls is not given here.

The IC50 is the concentration that inhibits the measured activity by half. A word on the EC50: it is the midpoint of the concentration-response curve.

The target of series [1] is T1, CREB-binding protein (Homo sapiens, UniProt Q92793). The series can be described thus: Displacement of biotinylated histone H3K14 peptide ligand from human recombinant His-tagged CBP measured after 10 mins by TR-FRET assay. (Time-resolved FRET reads energy transfer from a long-lived donor to a nearby acceptor.)
The target in series [2] is T1, CREB-binding protein. As to the kind of experiment: Inhibition of CBP in human MV-4-11 cells assessed as decrease in MYC expression incubated for 4 hrs measured by luminescence method. The class given is cell-based.
The target in series [3] is T1, CREB-binding protein. As to the kind of experiment: Inhibition of Halo-tagged histone H3.3 binding to NanoLuc luciferase conjugated human CBP expressed in HEK293 cells after overnight incubation by BRET assay. The class given is cell-based.
Series [4] addresses T2, Bromodomain-containing protein 4 (Homo sapiens, UniProt O60885). The series can be described thus: Displacement of biotinylated histone H3K14 peptide ligand from human recombinant His-tagged BRD4 bromodomain-2 measured after 10 mins by TR-FRET assay.
Series [5] concerns the target T2, Bromodomain-containing protein 4. As to the kind of experiment: Displacement of biotinylated histone H3K14 peptide ligand from human recombinant His-tagged BRD4 bromodomain-1 measured after 10 mins by TR-FRET assay.
A short description of series [6]: Antitumor activity against human MOLM16 cells xenografted in C.B-17 SCID beige mouse assessed as tumor growth inhibition at 10 mg/kg administered via oral gavage as bid for 21 days relative to control. The conditions noted are these: read-out: TGI. The class given is functional. The method, boiled down:
(§1)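 Female C.B-17 SCID.bg mice received 5 million MOLM-16 cells s.c. in HBSS/Matrigel in the right flank. Dosing began at 130–300 mm3: oral gavage BID for 21 days in 0.5% methylcellulose, 0.2% Tween 80, n=10/group. Caliper volumes taken; %TGI computed from the area under the mixed-model spline-fitted curve per day versus vehicle.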
For orientation: Xenograft models place foreign cells or tissue in a host animal.

Series [7] in a line: Antitumor activity against human MOLM16 cells xenografted in C.B-17 SCID beige mouse assessed as tumor growth inhibition at 3 mg/kg administered via oral gavage as bid for 21 days relative to control. The class given is functional. The conditions noted are these: read-out: TGI. In outline: as §1
For another series, the target named is Cytochrome P450 3A4 (Homo sapiens, UniProt P08684). The series can be described thus: Inhibition of CYP3A4 (unknown origin). The class given is ADME.
Series [8] can be described thus: Antitumor activity against human MOLM16 cells xenografted in C.B-17 SCID beige mouse assessed as tumor growth inhibition at 30 mg/kg administered via oral gavage as bid for 21 days relative to control. Type of series: functional. The conditions noted are these: read-out: TGI. The method, boiled down: as §1
Series [9] has as its system Mus musculus. As to the kind of experiment: Toxicity in C.B-17 SCID beige mouse xenografted with human MOLM-16 cells assessed as decrease in body weight at 3 to 30 mg/kg administered via oral gavage as bid for 21 days measured during compound dosing. The conditions noted are these: in vivo.
Series [10] in a line: Drug uptake in tumor of C.B-17 SCID beige mouse xenografted with human MOLM16 cells at 3 to 30 mg/kg administered via oral gavage […] measured 2 to 24 hrs post last dose by LC-MS/MS method. The conditions noted are these: in vivo. Type of series: ADME, organism-based, Neoplasm. The method, boiled down:
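In MOLM-16 xenograft mice given single oral doses of 3–30 mg/kg, plasma and tumor were sampled from 2 to 24 h. Tumor was homogenized in 4 volumes of water. Both matrices were extracted with acetonitrile with labetalol as internal standard and measured by LC-MS/MS. Levels were corrected for plasma protein and tissue binding to give unbound concentrations.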

In a further series the target is Cytochrome P450 2C9 (Homo sapiens, UniProt P11712). The series can be described thus: Inhibition of CYP2C9 (unknown origin). The class given is ADME.
In the next series the target is Cytochrome P450 2C19 (Homo sapiens, UniProt P33261). The series can be described thus: Inhibition of CYP2C19 (unknown origin). Type of series: ADME.
Series [11] deals with Mus musculus. The series can be described thus: In vivo inhibition of CBP in human MOLM16 cells xenografted in C.B-17 SCID beige mouse assessed as suppression of MYC transcript levels at 30 mg/kg administered via oral gavage […] measured 2 hrs post last dose by real time-PCR method relative to control. The class given is functional. In outline:
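MOLM-16 subcutaneous xenografts in SCID beige mice received single oral doses of 3–30 mg/kg (n=3/group). Tumors were taken at time points from 2 to 24 h. MYC transcript was measured in tumor RNA by one-step TaqMan qRT-PCR with ACTB as housekeeping gene. Results are given relative to vehicle-treated animals by the comparative Ct method.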

In series [12] the test system is Mus musculus. The series can be described thus: In vivo inhibition of CBP in human MOLM16 cells xenografted in C.B-17 SCID beige mouse assessed as suppression of MYC transcript levels at 3 mg/kg administered via oral gavage as bid for 21 days measured 2 to 8 hrs post last dose by real time-PCR method. Type of series: functional, organism-based.
Series [13] concerns Mus musculus. As to the kind of experiment: In vivo inhibition of CBP in human MOLM16 cells xenografted in C.B-17 SCID beige mouse assessed as MYC transcript levels at 3 mg/kg administered via oral gavage as bid for 21 days measured 16 hrs post last dose by real time-PCR method. Type of series: functional. Set-up: scale not given: the % may be the effect or the level left.
A further series has as its target Cytochrome P450 2D6 (Homo sapiens, UniProt P10635). As to the kind of experiment: Inhibition of CYP2D6 (unknown origin). The class given is ADME.
Series [14] in a line: Cytotoxicity against induced-Treg cells differentiated from human PBMC derived naive CD4-positive T cells assessed as effect on cell viability at 0.001 to 2 uM measured after 4 days by […] dye-based flow cytometry. The conditions noted are these: 96 h. The method, boiled down:
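Naïve CD4+ T cells from healthy-donor PBMC were differentiated to iTregs with anti-CD3, anti-CD28, rIL-2 (10 ng/ml) and rTGFβ in RPMI-1640 with 10% FCS. Compound was tested from 2 µM in 2-fold dilutions, with DMSO as control. Cells were harvested on day 4 and viability was scored by flow cytometry with a fixable viability dye.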

T1 sequence (Q92793 whole entry): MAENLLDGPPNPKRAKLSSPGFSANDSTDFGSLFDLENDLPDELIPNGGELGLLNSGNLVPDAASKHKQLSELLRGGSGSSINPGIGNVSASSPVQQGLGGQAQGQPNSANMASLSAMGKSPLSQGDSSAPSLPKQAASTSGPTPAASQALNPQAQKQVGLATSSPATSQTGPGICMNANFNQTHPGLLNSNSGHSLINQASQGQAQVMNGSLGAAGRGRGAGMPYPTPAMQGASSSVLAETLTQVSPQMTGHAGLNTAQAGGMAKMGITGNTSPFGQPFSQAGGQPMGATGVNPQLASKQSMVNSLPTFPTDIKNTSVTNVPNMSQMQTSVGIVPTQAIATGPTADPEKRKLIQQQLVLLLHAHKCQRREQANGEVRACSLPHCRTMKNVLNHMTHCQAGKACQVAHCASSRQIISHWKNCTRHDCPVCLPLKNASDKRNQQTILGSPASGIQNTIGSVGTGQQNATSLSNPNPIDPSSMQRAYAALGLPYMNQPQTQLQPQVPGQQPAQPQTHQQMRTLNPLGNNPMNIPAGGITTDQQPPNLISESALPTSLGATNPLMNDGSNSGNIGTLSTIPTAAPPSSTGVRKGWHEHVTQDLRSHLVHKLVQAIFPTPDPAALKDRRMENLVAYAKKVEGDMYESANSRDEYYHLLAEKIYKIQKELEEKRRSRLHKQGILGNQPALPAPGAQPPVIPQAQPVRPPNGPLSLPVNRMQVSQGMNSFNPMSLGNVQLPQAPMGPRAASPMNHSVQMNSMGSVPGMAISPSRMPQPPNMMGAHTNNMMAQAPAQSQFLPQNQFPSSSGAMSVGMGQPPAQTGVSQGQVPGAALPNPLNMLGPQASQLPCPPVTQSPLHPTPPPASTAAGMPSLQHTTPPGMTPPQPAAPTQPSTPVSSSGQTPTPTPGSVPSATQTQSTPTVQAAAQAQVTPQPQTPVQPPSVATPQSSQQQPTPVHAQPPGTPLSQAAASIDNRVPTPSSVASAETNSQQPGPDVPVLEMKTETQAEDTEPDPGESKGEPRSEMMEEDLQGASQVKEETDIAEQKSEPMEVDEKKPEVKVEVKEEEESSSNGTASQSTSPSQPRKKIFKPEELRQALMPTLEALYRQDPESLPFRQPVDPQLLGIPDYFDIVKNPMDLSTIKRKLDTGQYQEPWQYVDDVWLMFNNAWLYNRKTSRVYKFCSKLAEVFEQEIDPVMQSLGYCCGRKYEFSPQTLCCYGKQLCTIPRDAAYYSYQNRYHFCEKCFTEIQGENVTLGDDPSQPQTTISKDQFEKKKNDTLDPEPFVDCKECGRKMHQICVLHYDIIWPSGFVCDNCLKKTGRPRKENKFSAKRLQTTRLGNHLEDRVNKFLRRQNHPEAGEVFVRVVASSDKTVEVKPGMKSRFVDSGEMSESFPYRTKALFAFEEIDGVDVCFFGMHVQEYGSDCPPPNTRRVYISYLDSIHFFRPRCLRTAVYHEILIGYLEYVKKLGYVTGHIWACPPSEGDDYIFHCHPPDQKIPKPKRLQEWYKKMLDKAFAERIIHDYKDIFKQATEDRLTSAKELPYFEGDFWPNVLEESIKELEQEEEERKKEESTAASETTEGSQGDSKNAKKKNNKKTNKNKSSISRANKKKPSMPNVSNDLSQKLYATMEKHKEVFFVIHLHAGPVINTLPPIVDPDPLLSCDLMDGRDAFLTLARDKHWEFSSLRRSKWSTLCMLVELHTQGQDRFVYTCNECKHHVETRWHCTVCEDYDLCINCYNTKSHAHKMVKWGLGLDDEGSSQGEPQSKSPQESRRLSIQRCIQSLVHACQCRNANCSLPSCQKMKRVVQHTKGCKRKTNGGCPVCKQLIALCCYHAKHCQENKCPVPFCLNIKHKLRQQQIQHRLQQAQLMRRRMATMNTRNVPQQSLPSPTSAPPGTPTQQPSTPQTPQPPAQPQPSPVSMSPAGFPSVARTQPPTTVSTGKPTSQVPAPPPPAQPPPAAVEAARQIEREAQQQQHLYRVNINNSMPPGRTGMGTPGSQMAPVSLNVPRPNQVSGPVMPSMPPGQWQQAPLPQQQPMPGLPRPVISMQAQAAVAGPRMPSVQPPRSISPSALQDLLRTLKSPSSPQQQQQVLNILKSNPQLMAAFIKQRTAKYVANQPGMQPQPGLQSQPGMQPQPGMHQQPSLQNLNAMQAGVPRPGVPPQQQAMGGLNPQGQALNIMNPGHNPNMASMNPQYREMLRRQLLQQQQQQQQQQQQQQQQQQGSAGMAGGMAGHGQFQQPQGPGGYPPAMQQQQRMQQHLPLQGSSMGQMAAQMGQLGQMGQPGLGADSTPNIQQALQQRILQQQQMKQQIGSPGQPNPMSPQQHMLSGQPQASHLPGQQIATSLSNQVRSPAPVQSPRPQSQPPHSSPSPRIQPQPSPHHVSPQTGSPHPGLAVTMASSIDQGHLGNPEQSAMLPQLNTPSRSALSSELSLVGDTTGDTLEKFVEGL
Chain of Cytochrome P450 2C19 (P33261 whole entry): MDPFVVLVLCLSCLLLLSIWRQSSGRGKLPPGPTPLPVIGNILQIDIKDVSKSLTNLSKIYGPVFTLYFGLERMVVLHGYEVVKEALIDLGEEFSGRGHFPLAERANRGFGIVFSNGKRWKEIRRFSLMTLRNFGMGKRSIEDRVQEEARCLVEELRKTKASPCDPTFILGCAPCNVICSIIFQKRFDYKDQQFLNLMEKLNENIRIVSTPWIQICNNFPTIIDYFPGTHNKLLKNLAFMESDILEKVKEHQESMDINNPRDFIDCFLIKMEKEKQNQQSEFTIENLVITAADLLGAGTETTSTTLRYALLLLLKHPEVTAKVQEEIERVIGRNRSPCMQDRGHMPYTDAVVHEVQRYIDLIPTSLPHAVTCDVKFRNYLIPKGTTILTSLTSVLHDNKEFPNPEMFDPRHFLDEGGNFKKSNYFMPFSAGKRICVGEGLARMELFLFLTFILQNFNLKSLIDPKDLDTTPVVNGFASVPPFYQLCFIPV
Chain of Cytochrome P450 2D6 (P10635 whole entry): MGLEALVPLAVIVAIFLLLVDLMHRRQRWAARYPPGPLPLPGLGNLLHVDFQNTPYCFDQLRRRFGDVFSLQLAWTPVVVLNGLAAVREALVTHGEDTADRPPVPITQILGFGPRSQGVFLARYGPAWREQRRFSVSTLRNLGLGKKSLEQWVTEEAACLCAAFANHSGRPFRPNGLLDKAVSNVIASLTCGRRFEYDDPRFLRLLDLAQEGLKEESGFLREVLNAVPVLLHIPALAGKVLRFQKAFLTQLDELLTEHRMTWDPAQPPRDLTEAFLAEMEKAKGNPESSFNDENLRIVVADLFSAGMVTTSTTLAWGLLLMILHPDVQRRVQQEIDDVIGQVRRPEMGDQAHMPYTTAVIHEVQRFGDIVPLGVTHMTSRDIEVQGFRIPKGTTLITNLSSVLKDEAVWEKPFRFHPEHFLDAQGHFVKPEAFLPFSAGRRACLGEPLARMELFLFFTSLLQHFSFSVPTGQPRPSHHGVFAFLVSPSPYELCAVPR
Chain of Cytochrome P450 2C9 (P11712 whole entry): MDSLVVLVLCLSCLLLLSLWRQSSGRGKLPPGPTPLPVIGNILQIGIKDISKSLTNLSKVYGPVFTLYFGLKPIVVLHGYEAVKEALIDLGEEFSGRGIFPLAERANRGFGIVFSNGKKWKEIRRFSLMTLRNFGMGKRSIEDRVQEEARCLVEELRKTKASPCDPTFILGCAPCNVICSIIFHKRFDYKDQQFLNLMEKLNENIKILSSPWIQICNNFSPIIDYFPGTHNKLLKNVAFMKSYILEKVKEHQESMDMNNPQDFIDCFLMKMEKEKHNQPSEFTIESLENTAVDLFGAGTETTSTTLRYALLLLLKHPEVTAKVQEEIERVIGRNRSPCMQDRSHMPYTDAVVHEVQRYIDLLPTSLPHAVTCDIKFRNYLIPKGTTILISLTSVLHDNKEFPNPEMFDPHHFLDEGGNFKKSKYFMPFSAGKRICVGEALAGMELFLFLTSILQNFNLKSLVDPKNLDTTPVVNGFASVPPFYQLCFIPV
Chain of Cytochrome P450 3A4 (P08684 whole entry): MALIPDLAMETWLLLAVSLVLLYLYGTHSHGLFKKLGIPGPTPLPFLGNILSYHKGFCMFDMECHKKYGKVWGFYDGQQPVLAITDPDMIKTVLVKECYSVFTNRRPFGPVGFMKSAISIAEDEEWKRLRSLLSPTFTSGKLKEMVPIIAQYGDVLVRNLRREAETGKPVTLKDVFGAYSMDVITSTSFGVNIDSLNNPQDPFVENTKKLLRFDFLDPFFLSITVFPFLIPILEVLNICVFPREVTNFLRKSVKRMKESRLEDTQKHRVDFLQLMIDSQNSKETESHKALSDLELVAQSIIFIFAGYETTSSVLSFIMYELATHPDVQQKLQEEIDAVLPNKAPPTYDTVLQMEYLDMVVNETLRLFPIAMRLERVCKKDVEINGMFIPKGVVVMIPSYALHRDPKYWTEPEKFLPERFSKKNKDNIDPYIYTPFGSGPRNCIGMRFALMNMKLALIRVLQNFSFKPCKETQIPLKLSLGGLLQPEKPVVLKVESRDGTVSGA

For the compound `CC(=O)N1CCc2c(c(N3CCCc4cc(-c5cnn(C)c5)c(C(F)F)cc43)nn2C2CCOCC2)C1`, the IC50 at CREB-binding protein [1] is 0.0011 µM; on CREB-binding protein [3], 0.012 µM; in series [4], greater than 20 µM; in series [5], 4.2 µM. For the same compound, at CREB-binding protein [2], the EC50 was 0.014 µM.
As for `CNC(=O)N1CCc2c(c(N3CCCc4cc(-c5cnn(C)c5)c(C(F)F)cc43)nn2C2CCOCC2)C1`, the inhibition in vivo at 10 mg/kg in [6] stood at 71%. Also, the inhibition in vivo at 3 mg/kg in [7] turned out to be 73%. Besides, the IC50 on Cytochrome P450 3A4, against Cytochrome P450 2C9, against Cytochrome P450 2C19 and at Cytochrome P450 2D6 was greater than 10 µM throughout. Moreover, the inhibition in vivo at 30 mg/kg in series [8] was determined as 89%. Further, the “%max” value in the series on Mus musculus [9] came out at 3.7%. For the same compound, the Drug uptake result in [10] is reported as “Active”. Also, in the series on Mus musculus [11], the Imax is recorded as 88%. Also, in the series with Mus musculus [12], the inhibition result is “Active”. For the same compound, the values for the Activity (in the series on Mus musculus [13]; in [14]) were 150% and “Non-Toxic”, respectively.
